Values belong to the compound of their own block, whether it stands above or below them. Activity calls are given as the source filed them. No cut-off for these calls is given here.
Key:
[1] = system: HeLa; experiment: Antiproliferative activity against human HeLa cells by MTT assay; format: functional, cell-based
Summary of the method: (§1)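 Growth inhibition rate calculated per compound. IC₅₀ derived by curve fitting.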

[2] = system: A2780; experiment: Antiproliferative activity against human A2780 cells by MTT assay; format: functional, cell-based; summary of the method: as §1
[3] = system: HCT-116; experiment: Antiproliferative activity against human HCT116 cells by MTT assay; format: functional, cell-based; summary of the method: as §1
[4] = system: MDA-MB-231; experiment: Antiproliferative activity against human MDA-MB-231 cells by MTT assay; format: functional, cell-based; summary of the method: as §1
[5] = Cytotoxicity against HOSEC at 10 uM by MTT assay relative to control; conditions: human
[6] = Cytotoxicity against HOSEC at 50 uM by MTT assay relative to control; conditions: human
[7] = system: HeLa; experiment: Induction of apoptosis in human HeLa cells assessed as necrotic cells at 2 uM after 72 hrs by Annexin V-FITC/propidium iodide staining-based flow cytometric analysis (reference value: 0.5%); format: functional
[8] = Cytotoxicity against HOSEC at 10 to 50 uM by MTT assay relative to control; conditions: human
[9] = system: A2780; experiment: Inhibition of colony formation of human A2780 cells incubated for 48 hrs followed by subsequent incubation for 7 to 10 days in fresh medium by gentian violet staining-based colony formation assay; format: functional, cell-based
Summary of the method: (§2)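 MDA-MB-231 or A2780 cells seeded at 1000 per well and grown 48 h at 37 °C, 5% CO₂. Then exposed to compound or DMSO for 48 h, medium replaced, and grown a further 7-10 days. Colonies fixed with methanol for 20 min and stained with gentian violet for 30 min. Three independent runs.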

[10] = system: MDA-MB-231; experiment: Inhibition of colony formation of human MDA-MB-231 cells incubated for 48 hrs followed by subsequent incubation for 7 to 10 days in fresh medium by gentian violet staining-based colony formation assay; format: functional, cell-based; summary of the method: as §2
[11] = system: MDA-MB-231; experiment: Inhibition of colony formation of human MDA-MB-231 cells at 800 nM incubated for 48 hrs followed by subsequent incubation for 7 to 10 days in fresh medium by gentian violet staining-based colony formation assay; format: functional, cell-based; summary of the method: as §2
[12] = (§3) Inhibition of pig brain tubulin polymerization measured every 1 min for 20 mins by spectrophotometric analysis; set-up: species or system Sus scrofa
[13] = species on record: Sus scrofa; experiment: as §3
[14] = system: HeLa; experiment: Cell cycle arrest in human HeLa cells assessed as accumulation of cells at G2/M phase after 24 hrs by propidium iodide staining-based flow cytometric analysis; format: functional
Summary of the method: (§4)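 HeLa cells treated with compound or DMSO, washed in PBS and fixed in 75% ethanol at -20 °C overnight. Stained with propidium iodide containing 0.1% RNase for 15 min in the dark at room temperature. DNA content read by flow cytometry to give cell-cycle phase distribution.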

[15] = system: HeLa; experiment: Cell cycle arrest in human HeLa cells assessed as accumulation of cells at G2/M phase at 2 uM after 12 hrs by propidium iodide staining-based flow cytometric analysis (reference value: 17.6%); format: functional; summary of the method: as §4
[16] = system: HeLa; experiment: Induction of apoptosis in human HeLa cells assessed as viable cells at 0.5 uM after 72 hrs by Annexin V-FITC/propidium iodide staining-based flow cytometric analysis (reference value: 87.6%); format: functional; conditions: read-out: Activity
[17] = system: HeLa; experiment: Induction of apoptosis in human HeLa cells assessed as early apoptotic cells at 0.5 uM after 72 hrs by Annexin V-FITC/propidium iodide staining-based flow cytometric analysis (reference value: […]); format: functional
[18] = system: HeLa; experiment: Induction of apoptosis in human HeLa cells assessed as late apoptotic cells at 0.5 uM after 72 hrs by Annexin V-FITC/propidium iodide staining-based flow cytometric analysis (reference value: 3.3%); format: functional
[19] = system: HeLa; experiment: Induction of apoptosis in human HeLa cells assessed as necrotic cells at 0.5 uM after 72 hrs by Annexin V-FITC/propidium iodide staining-based flow cytometric analysis (reference value: 0.5%); format: functional
[20] = system: HeLa; experiment: Induction of apoptosis in human HeLa cells assessed as viable cells at 1 uM after 72 hrs by Annexin V-FITC/propidium iodide staining-based flow cytometric analysis (reference value: 87.6%); format: functional; conditions: read-out: Activity
[21] = system: HeLa; experiment: Induction of apoptosis in human HeLa cells assessed as early apoptotic cells at 1 uM after 72 hrs by Annexin V-FITC/propidium iodide staining-based flow cytometric analysis (reference value: […]); format: functional
[22] = system: HeLa; experiment: Induction of apoptosis in human HeLa cells assessed as late apoptotic cells at 1 uM after 72 hrs by Annexin V-FITC/propidium iodide staining-based flow cytometric analysis (reference value: 3.3%); format: functional
[23] = system: HeLa; experiment: Induction of apoptosis in human HeLa cells assessed as necrotic cells at 1 uM after 72 hrs by Annexin V-FITC/propidium iodide staining-based flow cytometric analysis (reference value: 0.5%); format: functional
[24] = system: HeLa; experiment: Induction of apoptosis in human HeLa cells assessed as viable cells at 2 uM after 72 hrs by Annexin V-FITC/propidium iodide staining-based flow cytometric analysis (reference value: 87.6%); format: functional; conditions: read-out: Activity
[25] = system: HeLa; experiment: Induction of apoptosis in human HeLa cells assessed as early apoptotic cells at 2 uM after 72 hrs by Annexin V-FITC/propidium iodide staining-based flow cytometric analysis (reference value: […]); format: functional
[26] = system: HeLa; experiment: Induction of apoptosis in human HeLa cells assessed as late apoptotic cells at 2 uM after 72 hrs by Annexin V-FITC/propidium iodide staining-based flow cytometric analysis (reference value: 3.3%); format: functional
[27] = system: HeLa; experiment: Induction of apoptosis in human HeLa cells after 72 hrs by Annexin V-FITC/propidium iodide staining-based flow cytometric analysis; format: functional, cell-based
[28] = system: HeLa; experiment: Induction of cell cycle arrest in human HeLa cells assessed as increase in cyclin B1 expression levels at 1.25 to 20 uM after 24 hrs by Western blot analysis; format: functional, cell-based
Summary of the method: (§5)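 HeLa cells treated with compound or DMSO for 24 h and lysed; protein quantified by BCA. Run on 8-12% SDS-PAGE and blotted to PVDF. Blocked in 5% BSA/TBST for 1.5 h, primary antibody overnight at 4 °C, secondary 2 h at room temperature. Chemiluminescent detection.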

[29] = system: HeLa; experiment: Induction of cell cycle arrest in human HeLa cells assessed as increase in phosphorylated histone H3 levels at 1.25 to 20 uM after 24 hrs by Western blot analysis; format: functional, cell-based; summary of the method: as §5
[30] = system: HUVEC; experiment: Antiangiogenic activity against HUVEC assessed as capillary like tube formation at 1 uM after 12 hrs by matrigel-based microscopic analysis; format: functional, cell-based; conditions: Homo sapiens
Summary of the method: (§6)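 Matrigel pre-set in wells for 2 h at 37 °C, 5% CO₂. HUVECs (10⁴ per well) seeded in medium with compound or DMSO. Incubated 6-12 h, then capillary-like tube networks photographed under a microscope.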

[31] = system: HUVEC; experiment: Antiangiogenic activity against HUVEC assessed as capillary like tube formation at 2 uM after 6 to 12 hrs by matrigel-based microscopic analysis; format: functional, cell-based; conditions: Homo sapiens; summary of the method: as §6
[32] = system: A2780; experiment: Antitumor activity against human A2780 cells xenografted in Balb/c nude mouse assessed as tumor growth inhibition at 20 mg/kg, ip administered every other day relative to control; format: functional; conditions: read-out: TGI
[33] = system: Mus musculus; experiment: Toxicity in Balb/c nude mouse xenografted with human A2780 cells assessed as body weight at 20 mg/kg, ip measured immediately after first dose (reference value: 21.74 +/- 0.63 g); format: organism-based; conditions: in vivo
[34] = system: Mus musculus; experiment: Toxicity in Balb/c nude mouse xenografted with human A2780 cells assessed as body weight at 20 mg/kg, ip administered every other day measured at end of study (reference value: 22.35 +/- 0.74 g); format: organism-based; conditions: in vivo
[35] = system: HeLa; experiment: Induction of apoptosis in human HeLa cells assessed as increase in p53 protein levels after 24 hrs Western blot analysis
[36] = system: HeLa; experiment: Induction of apoptosis in human HeLa cells assessed as increase in cleaved PARP1 protein levels after 24 hrs Western blot analysis

IC50 [1]: 81 nM
IC50 [2]: 97 nM
IC50 [3]: 157 nM
IC50 [4]: 125 nM
SMILES: COc1ccc(N2C(=O)N(C)C(=O)[C@H]2c2cc(OC)c(OC)c(OC)c2)cc1N

IC50 [1]: > 50000 nM
IC50 [2]: > 50000 nM
SMILES: COc1cc(C2C(=O)NC(=O)N2c2cccc(O)c2)cc(OC)c1OC (centres undefined)

IC50 [1]: 3300 nM
IC50 [2]: 1910 nM
SMILES: CCN1C(=O)C(c2cc(OC)c(OC)c(OC)c2)N(c2ccc(OC)c(N)c2)C1=O (centres undefined)

IC50 [1]: 399 nM
IC50 [2]: 305 nM
IC50 [3]: 355 nM
IC50 [4]: 582 nM
SMILES: COc1ccc(N2C(=O)N(C)C(=O)[C@@H]2c2cc(OC)c(OC)c(OC)c2)cc1N

IC50 [1]: > 50000 nM
IC50 [2]: 8410 nM
SMILES: COc1cc(C2C(=O)NC(=O)N2c2ccc3[nH]ccc3c2)cc(OC)c1OC (centres undefined)

IC50 [1]: > 50000 nM
IC50 [2]: > 50000 nM
SMILES: COc1ccc(N2C(=O)NC(=O)C2c2cc(OC)c(OC)c(OC)c2)cn1 (centres undefined)

SMILES: CC(=O)O[C@H]1C(=O)[C@@]2(C)[C@H]([C@H](OC(=O)c3ccccc3)[C@]3(O)C[C@H](OC(=O)[C@H](O)[C@@H](NC(=O)c4ccccc4)c4ccccc4)C(C)=C1C3(C)C)[C@]1(OC(C)=O)CO[C@@H]1C[C@@H]2O [PACLITAXEL]
Activity [5]: 51%
Activity [6]: 94%

IC50 [1]: 251 nM
IC50 [2]: 186 nM
IC50 [3]: 265 nM
IC50 [4]: 279 nM
IC50 [12]: 16200 nM
inhibition [13]: Dose-dependent effect
SMILES: COc1ccc(N2C(=O)N(C)C(=O)C2c2cc(OC)c(OC)c(OC)c2)cc1N (centres undefined)
Activity [7]: 2.2%
Activity [8]: ≤ 33%
inhibition [9]: Dose-dependent effect
inhibition [10]: Dose-dependent effect
inhibition [11]: Active
Activity [14]: Dose-dependent effect
Activity [15]: 91.4%
viability at 0.5 µM [16]: 67.8%
Activity [17]: 25.3%
Activity [18]: 6.1%
Activity [19]: 0.8%
viability at 1 µM [20]: 43.2%
Activity [21]: 47.8%
Activity [22]: 8.7%
Activity [23]: 0.3%
viability at 2 µM [24]: 27.3%
Activity [25]: 53%
Activity [26]: 17.5%
Activity [27]: Dose-dependent effect
Activity [28]: Active
Activity [29]: Active
Activity [30]: Active
Activity [31]: Active
inhibition in vivo at 20 mg/kg [32]: 46.9%
Activity [33]: 21.62 g
Activity [34]: 22.05 g
Activity [35]: Dose-dependent effect
Activity [36]: Dose-dependent effect

IC50 [1]: 620 nM
IC50 [2]: 627 nM
IC50 [3]: 475 nM
IC50 [4]: 835 nM
SMILES: COc1cc(C2C(=O)NC(=O)N2c2ccc(C)c(C)c2)cc(OC)c1OC (centres undefined)

IC50 [1]: > 50000 nM
IC50 [2]: > 50000 nM
SMILES: COc1cc(C2C(=O)NC(=O)N2c2ccccc2)cc(OC)c1OC (centres undefined)

IC50 [1]: 429 nM
IC50 [2]: 353 nM
IC50 [3]: 386 nM
IC50 [4]: 301 nM
SMILES: COc1ccc(N2C(=O)N(C)C(=O)C2c2cc(OC)c(OC)c(OC)c2)cc1O (centres undefined)

IC50 [1]: 584 nM
IC50 [2]: 283 nM
IC50 [3]: 232 nM
IC50 [4]: 311 nM
SMILES: COc1ccc(N2C(=O)NC(=O)C2c2cc(OC)c(OC)c(OC)c2)cc1N (centres undefined)

SMILES: COc1ccc(N2C(=O)NC(=O)C2c2cc(OC)c(OC)c(OC)c2)cc1OS(=O)(=O)F (centres undefined)
IC50 [1]: 6760 nM
IC50 [2]: 4520 nM

IC50 [1]: > 50000 nM
IC50 [2]: > 50000 nM
SMILES: COc1cc(C2C(=O)NC(=O)N2c2cc(OC)c(OC)c(OC)c2)cc(OC)c1OC (centres undefined)

IC50 [1]: > 50000 nM
IC50 [2]: > 50000 nM
SMILES: COc1cc(C2C(=O)NC(=O)N2c2cnc3ccccc3c2)cc(OC)c1OC (centres undefined)

IC50 [1]: > 50000 nM
IC50 [2]: > 50000 nM
SMILES: COc1ccc(C2C(=O)NC(=O)N2c2cc(OC)c(OC)c(OC)c2)cc1 (centres undefined)
